Active and inactive are the calls of the source. The calls are words filed in the database; no cut-off is given here.

The target in assay [1] is NACHT, LRR and PYD domains-containing protein 3 (Mus musculus) (UniProt Q8R4B8). Nature of the assay: Inhibition of NLRP3 inflammasome activation in mouse BMDM cells assessed as reduction in LPS-stimulated IL-1beta level at 50 to 200 nM pretreated for 1 hr followed by imiquimod treatment for 2 hrs by ELISA. The conditions noted are these: dose 50-200 nM, time 3.0 hrs. Format: cell-based. The procedure, abridged:
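Bone-marrow macrophages in RPMI 1640/10% FBS/M-CSF. LPS priming at 0.5 μg mL−1 for 3 h, compound 1 h. NLRP3 then triggered by nigericin 10 μM for 0.5 h or imiquimod 900 μM for 2 h. Supernatant IL-1β by ELISA.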

For the next assay, the system named is J774.A1. Put plainly: Inhibition of intracellular ROS generation in mouse J774.A1 cells at 0.125 to 0.5 uM pretreated for 1 hr followed by nigericin treatment for 1 hr by DCFH-DA staining based fluorescence microscopy. Type of assay: functional, cell-based. The conditions noted are these: dose 0.125-0.5 µM, time 2.0 hrs. Put shortly: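 J774A.1 cells processed through NLRP3 activation protocol (LPS 1 μg mL−1 5 h, compound, nigericin 10 μM 1 h). Loaded with DCFH-DA 20 μM at 37 °C for 30 min and washed twice with D-PBS. Fluorescence read at Ex/Em 492/520.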

In assay [2] the test system is Intestine. Put plainly: Anti-colitis activity against DSS-induced ulcerative colitis mouse model assessed as decrease in STAT-3 level in intestinal tissue at 0.2 to 0.6 mg/kg, ip treated every 72 hrs for 9 days by Western blot analysis. Type of assay: functional, organism-based. The conditions noted are these: dose 0.2-0.6 mg/kg, time 9.0 day. Put shortly:
(§1)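 DSS model (2.5% in drinking water days 1–7, water days 8–9). Dosing was i.p. at 0.2 and 0.6 mg kg−1 in 50% PEG300 on days 2, 5, 8. Intestinal tissue taken at sacrifice on day 9. Lysed in RIPA with protease inhibitor and BCA-quantified, then run on SDS-PAGE/PVDF and probed for STAT1, STAT3, STAT5 and caspase-1. ECL detection.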

For assay [3], the target named is NLR family CARD domain-containing protein 4 (Mus musculus) (UniProt Q3UP24). Nature of the assay: Inhibition of NLRC4 inflammasome activation in mouse BMDM cells assessed as reduction in LPS-stimulated IL-1beta level at 50 to 200 nM pretreated for 1 hr followed by FLA-ST Ultrapure treatment for 4 hrs by ELISA. Format: cell-based. The conditions noted are these: dose 50-200 nM, time 5.0 hrs. The procedure, abridged:
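BMDMs (RPMI 1640, 10% FBS, Glutamax, 20 ng mL−1 M-CSF) primed with 0.5 μg mL−1 LPS for 3 h, then compound for 1 h. Stimulated 4 h with FLA-ST Ultrapure 2.5 μg mL−1 (NLRC4) or poly(dA/dT) 0.25 μg mL−1 (AIM2). IL-1β measured by ELISA.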

The test system of assay [4] is Intestine. Nature of the assay: Anti-colitis activity against DSS-induced ulcerative colitis mouse model assessed as decrease in caspase-1 level in intestinal tissue at 0.2 to 0.6 mg/kg, ip treated every 72 hrs for 9 days by Western blot analysis. Format: functional, organism-based. The conditions noted are these: dose 0.2-0.6 mg/kg, time 9.0 day. Put shortly: as §1

A further assay deals with Colon. Nature of the assay: Anti-colitis activity against DSS-induced ulcerative colitis mouse model assessed as increase in crypt architecture in colon tissue at 0.2 to 0.6 mg/kg, ip treated every 72 hrs for 9 days by H and E staining based analysis. Format: functional, organism-based. The conditions noted are these: dose 0.2-0.6 mg/kg, time 9.0 day. Put shortly: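 Colons were taken on day 9 from 2.5% DSS-fed mice (DSS days 1–7). Dosing was i.p. 0.2 or 0.6 mg kg−1 in 50% PEG300 on days 2, 5, 8. H&E-stained sections imaged at ×20 and scored for inflammatory infiltration, goblet cell depletion and crypt loss.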

The target of assay [5] is T1, Signal transducer and activator of transcription 1 (Mus musculus) (UniProt P42225).
T1 sequence (whole entry): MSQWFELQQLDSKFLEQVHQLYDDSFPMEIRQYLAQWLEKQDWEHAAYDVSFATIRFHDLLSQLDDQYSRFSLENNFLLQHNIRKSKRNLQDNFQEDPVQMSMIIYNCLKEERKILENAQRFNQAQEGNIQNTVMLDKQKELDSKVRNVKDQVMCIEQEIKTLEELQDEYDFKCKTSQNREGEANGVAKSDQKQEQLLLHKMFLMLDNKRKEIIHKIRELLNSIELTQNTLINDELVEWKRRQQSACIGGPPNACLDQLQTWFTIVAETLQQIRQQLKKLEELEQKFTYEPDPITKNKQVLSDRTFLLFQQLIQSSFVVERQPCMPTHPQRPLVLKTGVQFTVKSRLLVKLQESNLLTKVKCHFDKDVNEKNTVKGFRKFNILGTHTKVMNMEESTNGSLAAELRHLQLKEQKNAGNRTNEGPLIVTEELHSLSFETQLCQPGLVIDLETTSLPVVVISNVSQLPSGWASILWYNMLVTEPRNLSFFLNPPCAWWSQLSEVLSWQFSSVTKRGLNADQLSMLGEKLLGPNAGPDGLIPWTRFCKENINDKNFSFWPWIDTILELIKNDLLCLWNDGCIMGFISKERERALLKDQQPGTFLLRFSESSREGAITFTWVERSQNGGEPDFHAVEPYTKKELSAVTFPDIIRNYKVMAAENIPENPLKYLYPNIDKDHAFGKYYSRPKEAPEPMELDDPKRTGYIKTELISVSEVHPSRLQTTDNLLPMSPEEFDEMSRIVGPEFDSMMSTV
Nature of the assay: Inhibition of STAT1 expression in LPS-treated mouse J774.A1 cells assessed as reduction in STAT1 phosphorylation at 50 to 200 nM treated for 1 hr by Western blot analysis. The conditions noted are these: dose 50-200 nM. Type of assay: cell-based. The procedure, abridged: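 J774A.1 cells pretreated with LPS and compound, lysed in RIPA. pSTAT1, STAT1, pSTAT3, STAT3, pSTAT5 and STAT5 detected by SDS-PAGE western blot with ECL.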

NACHT, LRR and PYD domains-containing protein 3 (Mus musculus), sequence (Q8R4B8 whole entry, the tested form may be a part): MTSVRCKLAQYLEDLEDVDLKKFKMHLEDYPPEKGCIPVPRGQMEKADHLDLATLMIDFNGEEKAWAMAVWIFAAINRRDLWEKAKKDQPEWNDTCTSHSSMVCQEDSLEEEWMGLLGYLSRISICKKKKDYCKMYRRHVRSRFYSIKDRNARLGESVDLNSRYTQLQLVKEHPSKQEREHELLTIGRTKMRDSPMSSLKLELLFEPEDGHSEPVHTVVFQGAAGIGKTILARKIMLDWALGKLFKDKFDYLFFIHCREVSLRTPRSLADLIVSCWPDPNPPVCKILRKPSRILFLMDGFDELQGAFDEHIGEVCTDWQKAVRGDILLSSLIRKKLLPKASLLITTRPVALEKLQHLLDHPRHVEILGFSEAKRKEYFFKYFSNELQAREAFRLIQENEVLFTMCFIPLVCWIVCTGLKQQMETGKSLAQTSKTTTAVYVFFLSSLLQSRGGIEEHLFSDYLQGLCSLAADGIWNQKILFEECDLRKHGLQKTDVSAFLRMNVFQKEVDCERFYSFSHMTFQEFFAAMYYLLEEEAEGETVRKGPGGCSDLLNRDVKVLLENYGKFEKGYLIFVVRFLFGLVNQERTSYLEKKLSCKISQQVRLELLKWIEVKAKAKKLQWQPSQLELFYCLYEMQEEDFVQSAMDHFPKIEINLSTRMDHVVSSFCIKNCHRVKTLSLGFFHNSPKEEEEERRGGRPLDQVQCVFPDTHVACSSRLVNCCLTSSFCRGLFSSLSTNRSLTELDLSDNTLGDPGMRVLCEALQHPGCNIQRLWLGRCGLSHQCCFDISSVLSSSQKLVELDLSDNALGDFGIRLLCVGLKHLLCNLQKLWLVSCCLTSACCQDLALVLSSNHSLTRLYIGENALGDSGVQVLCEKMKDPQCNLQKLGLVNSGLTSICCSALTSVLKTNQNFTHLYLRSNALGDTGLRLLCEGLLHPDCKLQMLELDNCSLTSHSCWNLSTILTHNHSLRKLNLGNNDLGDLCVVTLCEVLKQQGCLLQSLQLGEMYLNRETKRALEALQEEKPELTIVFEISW
NLR family CARD domain-containing protein 4 (Mus musculus), sequence (Q3UP24 whole entry, the tested form may be a part): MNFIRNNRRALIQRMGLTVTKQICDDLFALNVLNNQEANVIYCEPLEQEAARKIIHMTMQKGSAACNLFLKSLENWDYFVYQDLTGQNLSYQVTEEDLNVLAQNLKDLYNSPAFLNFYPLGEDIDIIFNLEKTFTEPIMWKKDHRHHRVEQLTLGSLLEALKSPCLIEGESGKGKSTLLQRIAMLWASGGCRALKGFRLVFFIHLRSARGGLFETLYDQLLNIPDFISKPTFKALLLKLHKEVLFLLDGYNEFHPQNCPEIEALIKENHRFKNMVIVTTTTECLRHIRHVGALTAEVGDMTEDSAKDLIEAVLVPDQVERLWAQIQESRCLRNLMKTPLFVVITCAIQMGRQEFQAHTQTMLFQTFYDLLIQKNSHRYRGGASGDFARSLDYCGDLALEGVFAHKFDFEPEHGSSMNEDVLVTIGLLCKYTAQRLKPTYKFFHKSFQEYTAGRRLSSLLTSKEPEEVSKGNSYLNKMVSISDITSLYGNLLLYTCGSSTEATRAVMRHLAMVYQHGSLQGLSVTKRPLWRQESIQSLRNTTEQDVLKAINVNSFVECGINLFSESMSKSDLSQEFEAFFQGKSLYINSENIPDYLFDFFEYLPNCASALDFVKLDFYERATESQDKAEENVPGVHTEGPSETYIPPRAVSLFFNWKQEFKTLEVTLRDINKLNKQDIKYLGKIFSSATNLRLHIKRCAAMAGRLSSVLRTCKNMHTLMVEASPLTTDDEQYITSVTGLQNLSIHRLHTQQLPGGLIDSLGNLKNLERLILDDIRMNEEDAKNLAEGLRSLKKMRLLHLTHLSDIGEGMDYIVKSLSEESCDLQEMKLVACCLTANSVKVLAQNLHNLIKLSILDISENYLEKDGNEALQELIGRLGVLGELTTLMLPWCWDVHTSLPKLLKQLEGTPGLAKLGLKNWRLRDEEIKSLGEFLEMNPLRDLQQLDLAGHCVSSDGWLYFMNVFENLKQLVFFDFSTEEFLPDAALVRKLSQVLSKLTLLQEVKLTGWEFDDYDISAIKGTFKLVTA

On to `Cc1cc(/C=C/C(=O)c2ccc(C(=O)N[C@@H](Cc3ccccc3)C(=O)N[C@@H](CC(C)C)B(O)O)cc2)cc(C)c1O`, for which the inhibition entry in assay [1] and in assay [5] was “Active” in each case. The inhibition result (with J774.A1; in assay [3]) was “inactive” each time. Besides, the result in the assay on Intestine [2] was inactive. The result in the assay on Intestine [4] and in the assay on Colon was Active.
